In the library only some 8.9% were active in any assay of this set; here they are far more common.
HSV augment: increases HSV replication in cells. HSV replication augmentation in cells, fold increase. maximum fold increase. hit rate 0.005% among 220,000. AID 1956; in the data active = maximum fold increase above about 1.5; tested in PC3 cells
MT stabilizer: stabilizes microtubules in HeLa cells. HeLa tubulin immunostaining HCS, 24 h; share of cells brighter than vehicle mean+2SD. % tubulin-high responders, % at 10 µM. hit rate 0.83% among 200,000;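 active = plate Z-score above 3 for both tubulin-high and condensed-nucleus cell shares, with cell loss under 80%, at 10 µM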;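 note: anti alpha tubulin signal scored within the nucleus-defined area of each cell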
Dynein cargo inh: dynein cargo transport inhibition; 3617.4 mouse cells, GR-EGFP nuclear translocation imaging; test concentration mostly 20 µM; stimulated with dexamethasone, 1 µM; active compounds read low; z-score, hits read low; hit rate 0.47% among 220,000;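 active = plate z-score of nuclear minus cytoplasmic receptor signal below a set negative limit, without overly bright fluorescence or cell loss, cut at about -3.5 in these data, passing the limit was not always enough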;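 note: z-score of nuclear minus cytoplasmic ring GR-EGFP intensity difference per well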
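Buffer or medium: tet-free, stripped-serum medium; Also added: dexamethasone, 1.0 µM final; Technique: high-content fluorescence imaging after fixation; Times: 48 h induction, 1 h compound, 30 min dex at 37 °C; Read-out: per-cell GR-EGFP intensity, nucleus versus surrounding cytoplasmic ring, well-averaged.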
L major viab: Leishmania major promastigote growth inhibition; inhibition, % at 10 µM; hit rate 9% among 200,000; Leishmania major promastigotes, resazurin fluorescence viability; in the data active = inhibition above about 50%;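 note: promastigotes grown with compound for 44 hours at 28 °C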
b-catenin transl: beta-catenin nuclear translocation modulation | HeLa beta-catenin nuclear translocation, immunofluorescence imaging | nuclear translocation activity, % at 5 µM | AID 1665 | hit rate 0.3% among 190,000;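 active = nuclear translocation activity above 50% at 5 µM, with a well cell count of 50 or more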;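 note: per-cell ratio of nuclear to cytoplasmic median beta-catenin stain intensity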
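System: HeLa cells, endogenous beta-catenin; compound dosing: 5 µM primary single dose, 0.1% DMSO, 0.02–20 µM confirmation series; incubation: 24 h compound exposure at 37°C, 5% CO2; signal: beta-catenin immunofluorescence imaging with DAPI; evaluation: % activation, nuclear-to-cytoplasmic median beta-catenin signal ratio per cell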
Each line names hits and unclear results; the compound was inactive in the other large screens.

CC(CNCc1ccc2c(c1)OCO2)NCc1ccc2c(c1)OCO2 (stereo not given)	L major viab 93 (no result: b-catenin transl)
Cc1ccccc1NC(=O)CCN1CCN(C/C=C/c2ccccc2)CC1	L major viab 88
Cc1cccc(-c2noc(CN(C(=O)c3c(-c4ccccc4Cl)noc3C)C(C)C)n2)c1	none (no result: b-catenin transl)
COC(=O)/C(=C/c1cccnc1)NC(=O)c1ccccc1	none
CCn1cc(CN2CCCC(CO)(Cc3cccc(Cl)c3)C2)cn1 (stereo not given)	L major viab 92
O=C(C1=C(O)C(=O)N(CCc2ccccc2)C1c1cccs1)c1ccco1 (stereo not given)	none
CCCn1c(N)c(N2CCCCC2)c(=O)n(CC(=O)Nc2ccccc2C)c1=O	none (no result: b-catenin transl)
C=CCn1c(-c2ccc(C)cc2)nc2ccccc21	L major viab 87.3 (no result: b-catenin transl)
O=C(Nc1nc2ccccc2s1)c1cccc(S(=O)(=O)N2CCc3ccccc32)c1	none (no result: MT stabilizer, L major viab)
COc1cc(CNc2ccc(N3CCCC3)cc2)cc(Cl)c1OC	MT stabilizer 16
Cc1ccc(-n2c(O)c(C=NCc3ccccn3)c3ccccc3c2=O)cc1C	L major viab 71
Cc1cc2oc(=O)cc(CN3CCOCC3)c2cc1C	none
CC(=O)c1cccc(NC(=O)N2CCC(NC(=O)C34CC5CC(CC(C5)C3)C4)CC2)c1	L major viab 55
O=C(CSc1nc2ccccc2c(=O)n1-c1ccccc1)NCc1ccc2c(c1)OCO2	none
CCCOc1ccc(NC(=O)CC2C(=O)N(Cc3ccccc3)C(=S)N2Cc2cccs2)cc1 (stereo not given)	L major viab 64.9
CCOC(=O)c1cnn(-c2ccccc2)c1NC(=O)CN1CCCCC1	none (no result: MT stabilizer, L major viab)
COc1ccc(Cl)cc1C(=O)NNC(=S)NC1CCCCC1	none (no result: MT stabilizer, L major viab)
CN(C)CC1CCCCC1OC(=O)c1ccc(Cl)cc1 (stereo not given)	L major viab 57
COc1cc(CNCc2ccccc2C(F)(F)F)cc(OC)c1	none
COc1ccccc1OCC(=O)OCC(=O)Nc1sccc1C(N)=O	L major viab 53.1 (no result: b-catenin transl)
O=C(NC1CCCC1)c1ccc(CSCc2ccccc2F)o1	L major viab 89
CN(C)C=Nc1ncc2c3ccccc3n(CCN(C)C)c2c1C#N	L major viab 98
Cc1ccc(-n2c(C)cc(/C=N/NC(N)=S)c2C)cc1	L major viab 100.2
CCCCCCOC(=O)/C=C/c1c(C)[nH]c(=O)[nH]c1=O	L major viab 94
CC(=O)c1cccc(NC(=O)C=C(C)C)c1	L major viab 97.7
O=C(CSc1ccccn1)Nc1cccc(NC(=O)CSc2ccccn2)n1	none
Cn1c(=O)c2c(SCc3cccnc3)nc(C3CC3)nc2n(C)c1=O	L major viab 53 (no result: b-catenin transl)
CN1CCCN(Cc2nc(-c3ccc(Cl)cc3)no2)CC1	L major viab 92.7
CCOc1ccc(S(=O)(=O)N2CCCC2)cc1	none
N#CC1=C(N)C2=C(N3CCCCC3)CCCC2C1(C#N)C#N (stereo not given)	none
O=C(Nc1nc2ccccc2[nH]1)c1cccs1	none
O=C(N/N=C/c1cn(-c2cccs2)nc1-c1ccccc1)c1ccccc1O	L major viab 99
C=CCn1c(SCC(=O)NCc2ccc3c(c2)OCO3)nc2scc(-c3ccccc3)c2c1=O	none
Clc1ccc(C(c2nnnn2C2CCCC2)N2CCN(Cc3ccncc3)CC2)cc1 (stereo not given)	L major viab 88 (no result: b-catenin transl)
Cc1cc(C)nc(NS(=O)(=O)c2ccc(NC(=O)c3cc(-c4ccccc4)nc4ccccc34)cc2)n1	L major viab 66.9 (no result: b-catenin transl)
CCCc1cc(C(=O)OC)c(NC(=O)OCC)s1	none
C/C(=N\NC(=O)c1cccc(Cl)c1)C1C(=O)c2ccccc2C1=O	L major viab 96.7
CCN(CC)CCN1C(=O)C(=O)/C(=C(/O)c2c(C)[nH]c(C(=O)OC)c2C)C1c1cccnc1 (stereo not given)	none
COC(=O)/C(C#N)=C/c1c[nH]c2ccccc12	none
CCOc1ccc(CNc2ccc(N3CCCC3)cc2)cc1	L major viab 100
CC(C)Nc1nnc(SCC(=O)Nc2ccc3c(c2)C(=O)c2ccccc2C3=O)s1	L major viab 96.6 (no result: b-catenin transl)
Cc1cc(C)cc(N(C(=O)CNS(=O)(=O)c2ccccc2)C(C(=O)NCc2ccccc2)c2ccc(C)o2)c1 (stereo not given)	L major viab 55
O=[N+]([O-])c1cccc(/C([O-])=C(/C(=S)Nc2cccc3ccccc23)[n+]2ccccc2)c1	none
COc1ccc(C2C(C#N)=C(N)Oc3cc(C)n(Cc4ccncc4)c(=O)c32)cc1 (stereo not given)	none
NC(=S)N/N=C/c1ccccc1O	none (no result: MT stabilizer, L major viab)
N=C1S/C(=C\c2ccc(-c3cccc(Cl)c3)o2)C(=O)N1c1nccs1	L major viab 99
CC1CCCN(C/C=C/c2ccccc2[N+](=O)[O-])C1 (stereo not given)	L major viab 88
CN1CCCN(Cc2ccc(Cl)cc2Cl)CC1	L major viab 97.8
CC1CCN(S(=O)(=O)c2ccc(NC(=O)N3c4ccccc4Sc4ccccc43)cc2)CC1	L major viab 60.8
CN1CCN(C(c2cccc(Cl)c2)c2ccccc2Cl)CC1 (stereo not given)	L major viab 98
COc1cccc(CC2(CO)CCCN(Cc3cn[nH]c3-c3ccccc3)C2)c1 (stereo not given)	none
Cc1ccc(S(=O)(=O)N2CCC(C(=O)NCCN3CCCCCC3)CC2)cc1	L major viab 100
CCC1=Nc2cc(C(=O)NCc3ccco3)ccc2Sc2ccccc21	MT stabilizer 24, L major viab 70, b-catenin transl 55
O=C(Nc1ccccc1)c1cc2c(=O)c3ccccc3oc2nc1C(F)(F)F	none
O=C(O)c1cccc(S(=O)(=O)Nc2cccc(S(=O)(=O)N3CCCCCC3)c2)c1	none
CN(C)c1ccc(/C=N/NC(=O)c2ccccc2)cc1	MT stabilizer 14.0
Cc1ccc(CCNC(=O)CS(=O)Cc2nc(-c3cccc(C)c3)oc2C)cc1 (stereo not given)	none (no result: b-catenin transl)
Cc1nc2c(C)cccc2cc1C(=O)N/N=C/c1ccc(N(C)C)cc1	MT stabilizer 40
NC(=O)c1sc(=S)n2c1[nH]c(=O)c1sccc12	HSV augment inconclusive
CCOC(=O)Cc1c(C)nc2c(-c3ccc(Cl)cc3)cnn2c1C	none
Cc1ccc(OCC(=O)N2CCc3ccccc32)c([N+](=O)[O-])n1	none
COc1ccc(-c2cc(C(=O)N3CCN(c4ccccn4)CC3)c3ccccc3n2)cc1	MT stabilizer 29
CN(C)C=Nc1ncc2c3ccccc3n(Cc3ccccc3)c2c1C#N	none
O=C(c1ccco1)N1CCN(C(=O)c2ccc(COc3ccc(Cl)cc3Cl)o2)CC1	none (no result: b-catenin transl)
CN(C(=O)COC(=O)c1ccccc1Nc1ccccc1)C1CCS(=O)(=O)C1 (stereo not given)	none
O=C(Nc1ccccc1)Nc1cccn(Cc2c(F)cccc2Cl)c1=O	none
COn1c(SCc2ccc(C)cc2C)nc2ccccc2c1=O	MT stabilizer 41, b-catenin transl 51
CCOc1ccc(/C=C/C(=O)Nc2cccc(C(C)=O)c2)cc1	none
C=C(C)c1cccc(C(C)(C)NC(=O)N2CCOCC2)c1	none
C/C(=N\N1C(=O)c2ccccc2NC1c1ccccc1)c1ccccc1O (stereo not given)	none
